CHT inh: inhibitors of human choline transporter CHT | B-score at 10 µM | CHT-expressing cells, membrane potential dye, choline response; hits give low values | 0.86% of 310,000 active | Q9GZV3;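 active = B-score over 3 SD under the library average, and starting fluorescence ratio not unusually high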;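 also: choline stimulus applied at its EC90 after an EC20 pre-addition; B-score computed on integrated fluorescence ratio after choline addition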
Target sequence (Q9GZV3 whole entry, looked up): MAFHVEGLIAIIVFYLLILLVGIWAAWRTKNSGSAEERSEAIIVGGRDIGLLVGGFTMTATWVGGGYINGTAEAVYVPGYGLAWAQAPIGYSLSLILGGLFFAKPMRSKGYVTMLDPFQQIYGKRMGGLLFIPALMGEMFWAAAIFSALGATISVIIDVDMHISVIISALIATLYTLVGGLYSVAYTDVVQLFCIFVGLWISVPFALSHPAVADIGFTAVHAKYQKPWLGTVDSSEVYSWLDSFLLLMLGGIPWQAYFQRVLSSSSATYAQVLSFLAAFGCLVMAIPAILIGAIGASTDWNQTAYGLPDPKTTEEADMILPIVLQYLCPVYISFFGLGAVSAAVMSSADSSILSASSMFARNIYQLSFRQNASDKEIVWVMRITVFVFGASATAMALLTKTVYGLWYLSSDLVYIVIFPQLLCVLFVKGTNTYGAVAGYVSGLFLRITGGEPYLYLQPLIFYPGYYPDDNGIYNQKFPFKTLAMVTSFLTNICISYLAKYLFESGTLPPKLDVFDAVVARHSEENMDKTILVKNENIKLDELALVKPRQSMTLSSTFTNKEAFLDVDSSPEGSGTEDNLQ
TMEM16A inh: mouse TMEM16A channel inhibition, primary screen; Q8BHY3; HEK293 TMEM16A/YFP iodide influx fluorescence, ionomycin; normalized B-score (activity score, 25-100; higher = stronger inhibition) at 10 µM; 1.2% of 310,000 active; AID 588511;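 active = ratio plate-corrected score three or more library SD toward inhibition, starting fluorescence score within five deviations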;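 also: score derived from kinetic fluorescence span divided by baseline fluorescence per well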
CHT allo act: human CHT allosteric activation | CHT-expressing cells, membrane potential dye, choline EC20; hits give high values; LV-AA mutant CHT in HEK293 cells | B-score at 10 µM | 0.49% of 310,000 active | AID 488977;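 active = initial fluorescence not abnormally high and integrated response B-score, plate-corrected, over 3 SD above library mean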
ANO1 activ: mouse TMEM16A channel activation, primary screen. HEK293 TMEM16A/YFP-H148Q/I152L, iodide quench fluorescence; hits give low values. B-score at 10 µM. 0.3% of 340,000 active;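 active = fluorescence-ratio B-score plate-corrected deviation score at least 3 library SD below zero, with starting fluorescence score within 5 deviations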;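 also: channel opened by trigger with iodide after compound preincubation; score built on the fluorescence ratio of max minus min over baseline; more negative score means more quench and so TMEM16A activation or potentiation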
IMP-1 inhibitor: inhibitors of Pseudomonas aeruginosa IMP-1 metallo-beta-lactamase; purified IMP-1, nitrocefin hydrolysis, epi-absorbance fluorescence; inhibition, % at 5.6 µM; 0.45% of 290,000 active; AID 1556;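 active = inhibition above the mean plus 3 SD of all compounds in the same screening run, cut at about 4.5% in these data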;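 also: 0% = IMP-1 with DMSO and 100% = DMSO wells lacking enzyme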
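Material – recombinant IMP-1 enzyme, purified · Amount – IMP-1 0.2 nM before substrate addition · Medium – HEPES buffer pH 7.1 with ZnSO4 and Brij 35 · Timing – 25 °C, 15 min preincubation, 25 min reaction · Measured by – plate fluorescence quenching by hydrolysis product, ex 480/em 530 nm · Read-out – percent enzyme inhibition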
VIM-2 inh: inhibitors of Pseudomonas aeruginosa VIM-2 metallo-beta-lactamase; AID 1527; 0.89% of 290,000 active; inhibition, % at 5.6 µM; purified VIM-2, nitrocefin hydrolysis, epi-absorbance fluorescence;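 active = inhibition above the mean of all tested compounds plus 3 SD, cutoff set per screening run, cut at about 7.5% in these data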;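 also: red hydrolysis product quenches plate fluorescence so inhibitors raise well fluorescence; 0% = enzyme with DMSO and 100% = DMSO without enzyme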
CHT inh conf: confirmation of human choline transporter CHT inhibitors; shares compounds with CHT inh; CHT-expressing cells, choline membrane potential dye; LV-to-AA substituted CHT, HEK293 cells; CHT activity remaining % of control (hits give low values), % at 10 µM; 70% of 2,400 active;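 active = choline transporter activity left, mean of duplicates at 10 µM, below buffer-only control mean minus 3 SD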;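 also: depolarization triggered by choline at its EC90 following an EC20 pre-addition; 0% = hemicholinium-3 full block and 100% = buffer-only control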
HEK293 CHT ctr: CHT inhibitor counter-screen hit in parental HEK293 cells. shares compounds with CHT inh. membrane potential dye, choline response; active = decrease or increase beyond buffer ±3SD. membrane potential ratio readout (active if shifted either direction beyond buffer ±3SD; no single direction) at 10 µM. 4% of 2,400 active;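 also: parental cells lack the transporter so any hit is non-specific; ratio is peak minus trough fluorescence over baseline after EC90 choline challenge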
Starred values were filed as active, the others as inactive. Sampled rows, rich in hits. Any-hit rate of the full collection: about 3.4%.

For Cc1ccc(NC(=O)c2ccccc2NS(=O)(=O)c2ccc(Cl)s2)cc1S(=O)(=O)N1CCOCC1 the results were CHT inh -11*, TMEM16A inh 25*, CHT allo act inactive, ANO1 activ inactive, IMP-1 inhibitor 0, VIM-2 inh 0, CHT inh conf 40%* and HEK293 CHT ctr inactive.
O=C(Nc1ccc(S(=O)(=O)Nc2cnc3ccccc3n2)cc1)c1ccc(Cl)c([N+](=O)[O-])c1 was read as CHT inh -6.1*, TMEM16A inh inactive, CHT allo act inactive, ANO1 activ inactive, IMP-1 inhibitor -1, VIM-2 inh 0, CHT inh conf 60%* and HEK293 CHT ctr inactive.
Screening CCCNc1nc2c(c(=O)n(C)c(=O)n2C)n1CCC(C)C returned CHT inh -6.9*, TMEM16A inh inactive, CHT allo act inactive, ANO1 activ inactive, IMP-1 inhibitor 0, VIM-2 inh -2, CHT inh conf 46%* and HEK293 CHT ctr inactive.
`Cc1ccc(-c2csc(NC(=O)c3ccccc3F)c2C(=O)O)cc1` gave CHT inh -5.1*, TMEM16A inh inactive, CHT allo act inactive, ANO1 activ inactive, IMP-1 inhibitor 0, VIM-2 inh 4, CHT inh conf 45%* and HEK293 CHT ctr inactive.
O=C(c1ccccc1)c1ccc(C(=O)N2CCOCC2)cc1 was read as CHT inh inactive, TMEM16A inh inactive, CHT allo act inactive, ANO1 activ inactive, IMP-1 inhibitor -4 and VIM-2 inh -3.
NS(=O)(=O)c1ccc(CNc2ccc3ccccc3n2)cc1 was read as CHT inh -9.3*, TMEM16A inh inactive, CHT allo act inactive, ANO1 activ inactive, IMP-1 inhibitor -2, VIM-2 inh -4, CHT inh conf 21%* and HEK293 CHT ctr inactive.
O=C(N/N=C/c1sc2ccccc2c1O)c1ccccc1 was read as CHT inh -20*, TMEM16A inh inactive, CHT allo act inactive, ANO1 activ inactive, IMP-1 inhibitor -4, VIM-2 inh -3, CHT inh conf -81%* and HEK293 CHT ctr -55*.
`C=CCN(C(=O)CSc1nc2c(sc3ccccc32)c(=O)n1CCN(CC)CC)c1ccccc1` gave CHT inh inactive, TMEM16A inh inactive, CHT allo act inactive, ANO1 activ inactive, IMP-1 inhibitor -2 and VIM-2 inh -1.
Screening CN1CCN(CC(=O)Nc2nc(-c3c[nH]c4ccccc34)cs2)CC1 returned CHT inh -5.4*, TMEM16A inh inactive, CHT allo act inactive, ANO1 activ inactive, IMP-1 inhibitor 2, VIM-2 inh 2, CHT inh conf 64%* and HEK293 CHT ctr inactive.
Screening Oc1c(Cl)cc(Cl)cc1C=Nc1ccc(N2CCOCC2)cc1 returned CHT inh inactive, TMEM16A inh inactive, CHT allo act inactive, ANO1 activ inactive, IMP-1 inhibitor -3 and VIM-2 inh 0.
Screening CNC(=O)c1c(NC(=O)c2ccc(S(=O)(=O)N3CCCCC3)cc2)sc2c1CCN(C(C)C)C2 returned CHT inh inactive, TMEM16A inh inactive, CHT allo act inactive, ANO1 activ inactive, IMP-1 inhibitor 0 and VIM-2 inh 0.
For COc1ccc(OC)c(S(=O)(=O)N2CCC(C(=O)N3CCc4ccccc4C3)CC2)c1 the results were CHT inh inactive, TMEM16A inh inactive, CHT allo act inactive, ANO1 activ inactive, IMP-1 inhibitor -4, VIM-2 inh -2, CHT inh conf inactive and HEK293 CHT ctr inactive.
For Cc1ccc(NC(=O)CSc2nnc(-c3ccccn3)n2N)c(Br)c1 the results were CHT inh inactive, TMEM16A inh inactive, CHT allo act inactive, ANO1 activ inactive, IMP-1 inhibitor -4 and VIM-2 inh -1.
For COc1ccc(S(=O)Cc2ccc(C(=O)NC3CC3)o2)cc1 (configuration not stated) the results were CHT inh inactive, TMEM16A inh inactive, CHT allo act inactive, ANO1 activ inactive, IMP-1 inhibitor 1 and VIM-2 inh 0.
`COc1cccc(CN2CCNC(=O)C2CC(=O)N(C)CCC2CCOCC2)c1OC` (configuration not stated) gave CHT inh inactive, TMEM16A inh inactive, CHT allo act inactive, ANO1 activ inactive, IMP-1 inhibitor -4 and VIM-2 inh -1.
For CN(Cc1nc(-c2ccncc2)no1)S(=O)(=O)c1ccc(Br)cc1 the results were CHT inh -8*, TMEM16A inh inactive, CHT allo act inactive, ANO1 activ inactive, IMP-1 inhibitor -2, VIM-2 inh -3, CHT inh conf inactive and HEK293 CHT ctr inactive.
`CCn1cc(C(=O)OCC(=O)c2ccccc2)c(=O)c2ccc(C)nc21` gave ANO1 activ inactive, IMP-1 inhibitor 0 and VIM-2 inh -1.
`N#C/C(=N\Nc1ccc(Cl)cc1)C(N)=S` gave CHT inh -8.1*, TMEM16A inh 100*, CHT allo act inactive, ANO1 activ inactive, IMP-1 inhibitor -1, VIM-2 inh -2, CHT inh conf 39%* and HEK293 CHT ctr inactive.
Screening CCOc1cc(Br)ccc1S(=O)(=O)NCc1ccccc1 returned CHT inh -6.3*, TMEM16A inh inactive, CHT allo act inactive, ANO1 activ inactive, IMP-1 inhibitor -3, VIM-2 inh -2, CHT inh conf inactive and HEK293 CHT ctr inactive.
Screening CCN(CC)C(=O)c1ccc(S(=O)(=O)c2ccccc2)cc1 returned CHT inh inactive, TMEM16A inh inactive, CHT allo act inactive, ANO1 activ inactive, IMP-1 inhibitor 1 and VIM-2 inh -1.
`CC(C)C(NC(=O)c1ccccc1Br)c1ccccc1` (configuration not stated) gave CHT inh -5.3*, TMEM16A inh inactive, CHT allo act inactive, ANO1 activ inactive, IMP-1 inhibitor -3, VIM-2 inh -3, CHT inh conf inactive and HEK293 CHT ctr inactive.
Screening COc1ccc(OC)c(S(=O)(=O)Nc2cccc3ccc(O)cc23)c1 returned CHT inh inactive, TMEM16A inh inactive, CHT allo act inactive and ANO1 activ inactive.

Screens deposited in PubChem BioAssay by several laboratories.
